The target in this assay is Amyloid-beta precursor protein (Homo sapiens, UniProt P05067). Description: Inhibition of gamma-secretase. In a few lines: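 Membrane preparation (5.0 µg total protein, in 20 mM Hepes pH 5.0, 5 mM EDTA) incubated 2 h at 37 °C with compound serially diluted in DMSO then in start buffer (Hepes pH 7.5, 5 mM EDTA); 2% DMSO final. Quenched with Tris/NaCl/BSA/Triton mix carrying biotin-W02 and Europium-labelled G2-10 (both Aβ40-specific) plus allophycocyanin-streptavidin. Signal developed 2–16 h at room temperature; HTRF at 665 nm. IC50 as mean of ≥2 determinations.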
Chain of Amyloid-beta precursor protein (P05067 whole entry): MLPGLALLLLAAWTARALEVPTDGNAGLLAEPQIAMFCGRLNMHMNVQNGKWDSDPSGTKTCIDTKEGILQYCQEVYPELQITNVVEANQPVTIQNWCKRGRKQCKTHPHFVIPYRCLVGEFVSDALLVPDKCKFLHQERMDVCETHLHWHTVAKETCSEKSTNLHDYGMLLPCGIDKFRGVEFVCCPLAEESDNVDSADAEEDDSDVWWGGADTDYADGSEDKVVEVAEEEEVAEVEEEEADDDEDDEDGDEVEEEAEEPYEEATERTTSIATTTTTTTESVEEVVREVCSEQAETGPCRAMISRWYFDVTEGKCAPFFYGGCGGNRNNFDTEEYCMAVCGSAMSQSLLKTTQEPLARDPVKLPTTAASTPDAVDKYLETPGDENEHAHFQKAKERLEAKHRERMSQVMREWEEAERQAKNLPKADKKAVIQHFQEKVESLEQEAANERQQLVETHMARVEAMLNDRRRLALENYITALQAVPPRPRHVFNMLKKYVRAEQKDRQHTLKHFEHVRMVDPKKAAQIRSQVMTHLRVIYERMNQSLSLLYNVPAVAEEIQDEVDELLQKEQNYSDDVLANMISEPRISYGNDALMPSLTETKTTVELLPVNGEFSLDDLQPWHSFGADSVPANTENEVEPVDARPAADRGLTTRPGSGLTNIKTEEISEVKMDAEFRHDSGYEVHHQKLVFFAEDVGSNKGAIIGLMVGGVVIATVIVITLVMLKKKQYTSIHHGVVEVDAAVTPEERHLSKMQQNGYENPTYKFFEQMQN
As to `O=C(NCCCn1ccnc1)OCCC1CCc2ccccc2N1S(=O)(=O)c1ccc(Cl)cc1` (stereo unspecified) [2-(1-(4-chlorophenylsulfonyl)-1,2,3,4-tetrahydroquinolin-2-yl)ethyl 3-(1H-imidazol-1-yl)propylcarbamate], the IC50 is 280 nM.
In the case of `CN1CCCC1CCNC(=O)OCCCC1CCc2ccccc2N1S(=O)(=O)c1ccc(Cl)cc1` (stereo unspecified) [3-(1-(4-chlorophenylsulfonyl)-1,2,3,4-tetrahydroquinolin-2-yl)propyl 2-(1-methylpyrrolidin-2-yl)ethylcarbamate] it was 220 nM; in that of `O=C(NCCCn1ccnc1)OCCCC1CCc2ccccc2N1S(=O)(=O)c1ccc(Cl)cc1` (stereo unspecified) [3-(1-(4-chlorophenylsulfonyl)-1,2,3,4-tetrahydroquinolin-2-yl)propyl 3-(1H-imidazol-1-yl)propylcarbamate], 86 nM.
As for `O=C(OCCCC1CCc2ccccc2N1S(=O)(=O)c1ccc(Cl)cc1)N1CCN(C2CCCCC2)CC1` (stereo unspecified) [3-(1-(4-chlorophenylsulfonyl)-1,2,3,4-tetrahydroquinolin-2-yl)propyl 4-cyclohexylpiperazine-1-carboxylate], the figure is 180 nM; as for `CN1CCCC1CCNC(=O)OC[C@H]1CC[C@@H](c2ccccc2)N1S(=O)(=O)c1ccc(Cl)cc1` (stereo partly drawn) [((2R,5S)-1-(4-chlorophenylsulfonyl)-5-phenylpyrrolidin-2-yl)methyl 2-(1-methylpyrrolidin-2-yl)ethylcarbamate], 600 nM; as for `O=C(OC[C@H]1CC[C@@H](c2ccccc2)N1S(=O)(=O)c1ccc(Cl)cc1)N1CCN(CCO)CC1` [((2R,5S)-1-(4-chlorophenylsulfonyl)-5-phenylpyrrolidin-2-yl)methyl 4-(2-hydroxyethyl)piperazine-1-carboxylate], 540 nM.

The IC50 is the concentration that gives 50% inhibition. Read a low IC50 as greater potency.

The record behind these values is BindingDB's records for doi:10.1016/j.bmcl.2007.03.055 (Pharmacopeia Drug Discovery, 2007).
